MITF TRPM1 HTS – MITF TRPM1 promoter activation in melanoma cells | activation, % at 12.5 µM | SK-MEL-5 TRPM1-promoter luciferase, 24 h; % of positive control, neutral wells = 0 | 300,000 tested, 0.75% active;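 active = mean activation of at least 80% with every replicate also reaching 80%; inconclusive = mean reaches 80% but some replicate falls short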;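 note: 0% = neutral control wells and 100% = parthenolide positive control wells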
SR-BI HDL uptake – blocks mouse SR-BI lipid uptake from DiI-HDL; ldlA[mSR-BI] CHO cells, DiI-HDL uptake fluorescence, 3 h; inhibition, % at 12.5 µM; AID 488896; 320,000 tested, 0.96% active; Q61009;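 active = mean replicate inhibition of at least 70% and a set share of replicates each scoring 70 or more; inconclusive = meets just one of the two criteria; inactive = fails both criteria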;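 note: 0% = median of neutral control wells and 100% = median of positive control wells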
Target sequence (Q61009 whole entry, looked up): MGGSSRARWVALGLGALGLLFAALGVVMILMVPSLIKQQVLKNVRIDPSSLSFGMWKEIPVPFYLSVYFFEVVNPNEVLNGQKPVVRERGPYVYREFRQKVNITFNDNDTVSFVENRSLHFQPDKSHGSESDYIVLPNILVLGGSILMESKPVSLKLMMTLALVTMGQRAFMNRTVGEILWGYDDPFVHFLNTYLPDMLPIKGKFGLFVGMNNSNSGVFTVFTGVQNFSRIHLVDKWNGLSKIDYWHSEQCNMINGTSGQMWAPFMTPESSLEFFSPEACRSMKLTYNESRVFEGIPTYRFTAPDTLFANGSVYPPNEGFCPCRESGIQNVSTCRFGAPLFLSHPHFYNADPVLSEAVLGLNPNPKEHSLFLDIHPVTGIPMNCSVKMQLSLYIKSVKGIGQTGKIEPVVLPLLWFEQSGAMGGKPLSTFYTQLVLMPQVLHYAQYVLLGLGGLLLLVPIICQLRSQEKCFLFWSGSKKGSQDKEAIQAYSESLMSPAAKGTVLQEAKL
HSF1 activator – increases HSF-1 driven luciferase reporter signal; NIH3T3-HGL HSF-1 luciferase reporter, MG132, 8 h; 100% = twice DMSO control signal; activation, % at 9 µM; 300,000 tested, 1.7% active;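 active = mean replicate activation of at least 50% with a set share of replicates each reaching 50%; inconclusive = only one of those two conditions met; inactive = mean below 50% and too few replicates reaching it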;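 note: 0% = median of the neutral control wells and 100% = twice that signal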
Wnt act – Wnt/beta-catenin pathway activation; Wnt/beta-catenin reporter cell assay, activator, plate reader; activation, % at 9.35 µM; 300,000 tested, 1.2% active; in the data active = activation above about 30%, passing the limit was not always enough; inconclusive = no clear call, values can overlap the other calls;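 note: 0% = neutral control wells and 100% = positive control wells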
SR-BI DiI-HDL act – enhances SR-BI lipid uptake from DiI-HDL. CHO ldlA[mSR-BI] cells, DiI-HDL uptake fluorescence, 3 h; 100 = double the neutral-control signal. activation, % at 12.5 µM. 320,000 tested, 0.096% active. AID 504775;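 active = mean replicate activation of at least 60% and every replicate at or above 60%; inconclusive = mean or all-replicate condition met, but not both; inactive = mean below 60% and not all replicates reaching 60%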;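 note: 0% = median plate neutral-control signal and 100% = twice that signal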
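Test system: SR-BI-overexpressing, LDLR-lacking CHO cells; Also added: labelled HDL, 10 µg/mL; Measured by: bottom-read cell fluorescence after medium removal, ex 550/em 595 nm; Timing: 3 h uptake period with compound, 37 °C; Buffer or medium: F12, 0.5% BSA, 25 mM HEPES; Doses: single compound concentration, delivered by pin transfer.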
* marks the source's active call; other numbers are inactive results; ? = inconclusive; / = no result given. Shown are actives, neighbours in structure and some others; about 3.6% of the full set was active somewhere.

SMILES	MITF TRPM1 HTS	SR-BI HDL uptake	HSF1 activator	Wnt act	SR-BI DiI-HDL act
O=C(CSc1nnc(-c2ccccc2F)n1C1CC1)NCc1ccco1	-3	-7	/	-5	7
Cc1cc(-c2n[nH]c(=S)n2Cc2ccco2)n(C)n1	7	-61	12	3	61*
O=C(CC(=O)Nc1ccccc1F)Nc1ccccc1F	-3	-4	-8	0	4
Nc1nc(CCl)nc(Nc2ccc3ccccc3c2)n1	-15	10	111*	-1	-10
COc1ccc(OC)c(/C=C/C(=O)Nc2ccc3c(c2)CCC3)c1	-1	?	6	-1	-71
CC(=O)Nc1ccc(-c2csc(N/N=C(/C)c3ccccc3)n2)cc1	2	67	9	1	-67
CCOc1cc(NC(=O)c2ccco2)c(OCC)cc1NC(=O)c1cc(OC)c(OC)c(OC)c1	-42	59	17	4	-59
O=C(Nc1ccccc1O)c1csc2c1CCCC2	49	16	93*	38*	-16
COc1cccc2sc(Nc3nc(-c4ccncc4)cs3)nc12	5	80*	-4	0	-80
O=C(Nc1cccc2ccccc12)c1ccc([N+](=O)[O-])o1	/	14	72*	-3	-14
COC(=O)C1=C(COc2ccccc2)NC(=O)NC1c1ccc(Cl)cc1 (configuration not stated)	/	/	53*	-3	/
COc1ccc(-c2sc3ccc(OC)cc3c2-c2ccc(OC)nc2)cc1	-5	75*	/	-5	-75
c1ccc(N2CCN(c3nc4cc5c(cc4s3)OCO5)CC2)cc1	20	4	72*	19	-4
O=C(COc1ccccc1F)Nc1ccc2c(c1)CCC2	/	7	/	43*	-7
COC(=O)c1c(-c2ccc(OC)cc2)sc2ccc(OC)cc12	67	56	/	42*	-56
Cc1ccc(S(=O)(=O)c2c(N)n(-c3ccccc3)c3nc4ccccc4nc23)cc1	-5	19	66*	-11	-19
COCCN=c1scc(-c2cccs2)n1/N=C/c1ccc(O)c(O)c1O	-8	69	-4	19	-69
CCOP(=O)(OCC)c1nc(-c2cccc3ccccc23)oc1N1CCOCC1	18	5	74*	-1	-5
CCOC(=O)C(=O)N(Nc1ccc(C)cc1)c1ccc(C)cc1	28	-19	43	44*	19
Cc1cc(F)ccc1-c1cc(C(=O)N2CCN(c3ccncc3)CC2)[nH]n1	/	/	/	-4	/
O=[N+]([O-])c1nn(-c2ccc(Cl)cc2)n(O)c1=NCc1ccccc1	11	/	14	40*	/
O=C1c2ccccc2C(=O)N1CCC#Cc1ccc2cc(CCO)oc(=O)c2c1	6	13	/	1	-13
CCc1ccc(Cn2ncc3c(C(=O)O)cc(C)nc32)cc1	10	-51	/	-4	51
Cc1cc(C)nc(NS(=O)(=O)c2ccc(NS(=O)(=O)c3ccc(F)c(F)c3)cc2)n1	/	/	/	7	/
CCOC(=O)c1ccc(NC(=O)c2nn(CC)cc2Br)cc1	50	56	-3	/	-56
SMILES	MITF TRPM1 HTS	SR-BI HDL uptake	HSF1 activator	Wnt act	SR-BI DiI-HDL act
CCCCN(C(=O)c1ccc(N(C)S(=O)(=O)c2ccc(C)cc2)cc1)c1c(N)n(CC(C)C)c(=O)[nH]c1=O	13	3	/	0	-3
CCC1(c2ccccc2)NC(=O)N(CC(=O)NCc2ccccc2OC)C1=O (configuration not stated)	-17	/	107*	-5	/
CCN1/C(=C/c2ccc3cc(C)ccc3[n+]2CC)Sc2ccccc21	-101	62	-20	-2	-62
CCc1nc(Nc2ccc(N3CCN(C(C)=O)CC3)cc2)c2oc3ccccc3c2n1	8	75*	-2	/	-75
Cc1ccc(S(=O)(=O)N2C[C@H]3N(C(=O)OC(C)C)N(C(=O)OC(C)C)C[C@H](OC(=O)Nc4c(C)noc4C)[C@@]3(O)C2)cc1	/	/	/	-2	/
O=C(NS(=O)(=O)c1ccc2ccc(S(=O)(=O)NCCSc3ccccc3)cc2c1)c1cccc2ccccc12	/	/	/	-2	/
Cn1cc([N+](=O)[O-])c(C(=O)Nc2ccc3nc(-c4ccccc4)[nH]c3c2)n1	2	33	3	14	-33
CCOC(=O)[C@]12CCC=C1N(Cc1cccc3ccccc13)C(=O)[C@H](CC(=O)NCCCOC)C2	/	/	/	-2	/
O=C(Nc1cccc(-n2cnnn2)c1)c1ccc(C(F)(F)F)cc1	4	25	/	-3	-25
CCn1ccc(C(=O)Nc2ccc(Cl)cn2)n1	/	-6	16	32*	6
CCOC(=O)CSc1nc2cc(OC)ccc2cc1C#N	111*	-26	31	67*	26
C/C(=N\Nc1nc(C)c(C)s1)c1ccc([N+](=O)[O-])cc1	19	81*	40	1	-81
O=C(Nc1ccc2c(c1)OCCO2)c1cncc(Br)c1	/	3	40	41*	-3
O=C(Nc1nnc([C@H]2C[C@H](O)[C@@H](CO)O2)s1)Nc1ccccc1F	/	/	/	-2	/
CCN(CC)c1ccc(C2Nc3cccc4cccc(c34)N2)c(O)c1	23	114*	/	-1	-114
Cc1cc(Nc2ccccc2)nn1C(=O)c1ccccc1	-1	44	8	1	-44
COc1cc(CN2C(=O)C(C)ON=C2c2cccs2)cc(OC)c1 (configuration not stated)	/	/	/	3	/
COc1ccc(NC(=O)c2ccco2)cc1NC(=O)c1c(F)c(F)c(OC)c(F)c1F	-6	68	23	/	-68
Oc1ccc2ccccc2c1C=Nc1ccccc1-c1nc2ccccc2[nH]1	19	51	59*	/	-51
O=S(=O)(c1ccc(NC(=S)NCc2cccnc2)cc1)N1CCCCC1	/	-1	15	47*	1
Cc1ccc(NC(=O)c2cc(-c3ccccc3)nn2-c2ccccc2)cc1	3	49	1	-1	-49
COc1ccc([C@]2(C(C)C)ON(c3ccccc3C(F)(F)F)C2=O)cc1	-25	-7	/	-1	7
Nc1ccc2nc(-c3cc(Cl)c(N)c(Cl)c3)[nH]c2c1	51	6	25	43*	-6
COc1ccc(OCC(=O)OCC(=O)NC2CCCCC2C)cc1 (configuration not stated)	11	-7	/	-1	7
c1ccc2oc(-c3ccn[nH]3)cc2c1	/	-13	21	40*	13
CCc1nc2ccc(C(=O)Nc3cc(-c4ccccc4)ccc3OC)cn2c1N(C)Cc1nccs1	/	/	/	-3	/
Oc1ccc(C[C@H]2CN([C@@H](Cc3ccccc3)CN3CCC[C@@H]3CN3C(=S)NC[C@@H]3Cc3ccccc3)C(=S)N2CC2CCCCC2)cc1	/	/	/	-3	/
CC(C)[C@@H]1CC[C@@H](C)C[C@H]1OC[B-](F)(F)F	/	/	/	-3	/
COc1ccc(C(=O)COC(=O)C2CCN(c3ccc(C(F)(F)F)cn3)CC2)c(OC)c1	26	17	/	3	-17

Screening data (PubChem)
